# Compounds with a hit are over-represented: about 4.1% of the library has one in this group of screens.
# MC4R antagonist: MC4R antagonists of cAMP signaling, primary screen, cell-based, TR-FRET, antagonist arm of biased-ligand search; Melanocortin receptor 4 (Homo sapiens), P32245; MC4R-expressing cells, MTII-stimulated cAMP, LANCE TR-FRET; inhibition, % at 6.5 µM; 360,000 tested, 0.48% active; AID 540295, 2011;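 active means inhibition above its plate's cutoff, the mean of tested wells on that plate plus 3 SD, cut at about 29% in these data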;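 further: 0% = Melanotan II alone and 100% = Melanotan II plus saturating MCL0020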
#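 material = U2OS cells stably expressing human melanocortin 4 receptor (MC4R) | also added = Melanotan II challenge | dosing = single nominal compound dose of 6.5 µM | detection = TR-FRET with Eu-cAMP and labeled anti-cAMP, 671 nm | replication = singlicate | timing = compound 30 min, challenge 1 h, detection 1 h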
# MC4R barr agon: MC4R agonists recruiting beta-arrestin, primary screen, cell-based, luminescence, agonist arm of biased-ligand search; Melanocortin receptor 4 (Homo sapiens), P32245; U2OS MC4R beta-arrestin complementation; percent of melanotan II response, DMSO zero; activation, % at 8.9 µM; 360,000 tested, 0.98% active; AID 540308, 2011;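 active means activation above a per-plate cutoff, the mean activation of sample wells on that plate plus 3 SD, cut at about 8% in these data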
# MPTP block: mitochondrial permeability transition pore inhibitors, primary screen, biochemical, isolated mouse mitochondria, absorbance. 360,000 tested, 1.4% active. Ca2+ swelling absorbance, 30 min. inhibition, % at 10 µM;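 active means inhibition of 50% or more, scaled per plate between neutral and stimulator controls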;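 further: 0% = DMSO wells given calcium and 100% = 1 mM EGTA wells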
# ATG4B inh: ATG4B protease inhibitors, primary screen, biochemical, fluorescence, uHTS; ATG4B cleavage of LC3-PLA2, NBD-HPC fluorescence, 1 h; inhibition, % at 8.33 µM; Cysteine protease ATG4B (Homo sapiens), Q9Y4P1; 340,000 tested, 0.51% active; in the data active means inhibition above about 40%
# Target sequence (Q9Y4P1 whole entry, looked up): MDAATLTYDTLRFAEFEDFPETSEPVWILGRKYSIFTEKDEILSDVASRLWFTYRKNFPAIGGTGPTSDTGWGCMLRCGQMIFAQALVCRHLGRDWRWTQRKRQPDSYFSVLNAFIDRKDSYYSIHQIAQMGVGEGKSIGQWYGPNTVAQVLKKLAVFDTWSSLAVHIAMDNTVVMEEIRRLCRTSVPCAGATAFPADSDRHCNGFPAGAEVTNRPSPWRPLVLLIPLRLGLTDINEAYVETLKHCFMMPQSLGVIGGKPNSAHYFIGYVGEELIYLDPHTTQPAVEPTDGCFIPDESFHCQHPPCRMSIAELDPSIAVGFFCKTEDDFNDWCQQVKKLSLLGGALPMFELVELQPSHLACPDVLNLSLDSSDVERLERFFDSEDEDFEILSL
# SMARCA2 act: SMARCA2 (BRM) function activators, primary screen, cell-based, luminescence, high throughput | MG213 cells, MMTV-luciferase reporter, dexamethasone, overnight | activation, % at 9.1 µM | 370,000 tested, 1% active; in the data active means activation above about 7.8%;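 further: 0% = vehicle wells and 100% = reference activator wells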
# SMARCA2 act conf: SMARCA2 (BRM) function activators, confirmation, cell-based, luminescence, triplicate; activation, % at 9.1 µM; AID 652260, 2013; 3,500 tested, 30% active; shares compounds with SMARCA2 act; MG213 cells, MMTV-luciferase with dexamethasone, overnight; MG213 cells expressing E1A, Rb sequestered; DMSO wells 0%, reference activator 100%;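 active means activation above its plate's cutoff, the mean activation of tested wells plus 3 SD, cut at about 7.9% in these data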
# VP16 Luc act: GAL4-VP16 luciferase reporter activation, counter-screen for SMARCA2 (BRM) activator project, cell-based, pG5luc, luminescence, high throughput. shares compounds with SMARCA2 act. HEK293 GAL4-VP16 pG5luc reporter; scaled: DMSO wells 0%, SAHA wells 100%. activation, % at 9.1 µM. 3,500 tested, 41% active. AID 686939, 2013;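 active means activation above the solvent-only control well mean plus 3 SD, averaged across control plates, cut at about 5.2% in these data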
# The depositor's hits bear a star; . = no result shown.
SMILES,MC4R antagonist,MC4R barr agon,MPTP block,ATG4B inh,SMARCA2 act,SMARCA2 act conf,VP16 Luc act
COc1ccc(C(=O)NCC2CCN(C(=O)C(=O)c3cc4ccccc4o3)CC2)cc1,.,.,.,.,-3.8,.,.
C=CCNc1nc(NCc2ccc(N(C)C)cc2)c2sc(-c3ccccc3)cc2n1,-4.7,-0.2,4.5,.,10.1*,11.0*,10.8*
O=C(Nc1ccc2oc(=O)ccc2c1)c1ccco1,2.4,0.2,0.9,-9.1,8.3*,2.0,3.4
Cc1cccc(CN2[C@@H](C)[C@H](c3ccccc3)Oc3cc(Br)ccc3S2(=O)=O)c1,.,.,.,.,1.8,.,.
O=C(NCCc1ccccn1)c1ccc2c(c1)ncn2C1CCCCC1,.,.,.,.,-0.2,.,.
CNc1nc(N)c([N+](=O)[O-])c(Nc2cccc(Cl)c2)n1,4.1,-1.3,2.2,2.2,8.3*,4.7,1.7
CCOC(=O)C1=CCC(c2cc3ccccc3[nH]2)NC1 (stereo unspecified),.,.,-1.2,.,11.2*,6.1,7.0*
COc1cc(C(=S)N2CCCCC2)ccc1OCC(=O)Nc1ccccc1Cl,11.8,-0.1,-0.6,0.3,-0.8,.,.
O=C(CNS(=O)(=O)c1ccc(Br)s1)N1CCN(c2ccccn2)CC1,.,.,.,.,-2.4,.,.
Cn1cc(S(=O)(=O)Cc2ccc(F)cc2)c2ccccc21,6.2,0.0,-1.3,-12.1,8.2*,-3.0,-0.2
COc1ccc(C2=NOC(CNC(N)=S)C2)cc1 (stereo unspecified),0.7,-2.7,-4.0,-4.6,12.8*,6.9,7.7*
CCS(=O)(=O)N1CCc2nc(-c3ccccc3)sc2C1,1.2,-1.0,-0.7,-7.3,8.1*,7.5,10.6*
CCOc1ccc(S(=O)(=O)NCC(=O)OCc2nnc(-c3ccccc3)o2)cc1,22.1,-2.7,-0.1,-5.8,-3.1,.,.
CC1(c2nnnn2Cc2ccccc2)CSCC(=O)N1Cc1cccs1 (stereo unspecified),.,.,.,.,0.0,.,.
CCOC(=O)N1CCN(C(=O)C[C@H]2C[C@@]3(C(=O)OC)C(=C[C@H](C4CCCC4)O[C@@H]3C)N(Cc3cccc4ccccc34)C2=O)CC1,.,.,.,.,-0.2,.,.
O=C1c2cccc3cccc(c23)C(=O)N1CCO,3.6,2.7,-2.2,.,5.0,.,.
COC(=O)C[C@@H]1CC[C@@H](NC(=O)Nc2cc(F)ccc2F)[C@@H](CO)O1,.,.,-0.7,.,-5.2,.,.
C/C(=N\NC(N)=S)c1ccccc1,1.2,-1.7,-1.4,-7.3,8.0*,-0.4,0.3
CCCC(C)NC(=O)CN(Cc1ccco1)S(=O)(=O)c1ccccc1 (stereo unspecified),-2.6,-2.1,0.2,1.4,14.8*,-3.6,-0.8
CCCCN1CN2Cc3ccccc3C2CS1(=O)=O (stereo unspecified),.,.,.,.,3.4,.,.
Cc1ccc2cc3c(N)c(C(=O)N4CCOCC4)sc3nc2c1,7.1,-0.9,0.5,-13.7,9.5*,14.2*,13.9*
Cc1ccc(-n2sc3ccccc3c2=O)cc1,1.5,-0.2,-0.1,0.4,8.0*,11.2*,1.9
Cc1cc(C)nc(N2CCC(C(=O)N(C)CCc3ccccc3)CC2)n1,.,.,.,.,-2.9,.,.
O=CNc1cc(-c2ccccc2)cn2c(-c3ccc(F)c(Cl)c3)cnc12,2.3,3.1,0.4,.,-3.3,.,.
O=Nc1c2nc3ccccc3n(O)c-2c2ccccc12,-20.1,-2.1,0.4,.,8.0*,28.5*,5.5*
SMILES,MC4R antagonist,MC4R barr agon,MPTP block,ATG4B inh,SMARCA2 act,SMARCA2 act conf,VP16 Luc act
O=C(O)c1ccc(N/N=C/c2ccc(-c3ccccc3)cc2)cc1,1.8,-0.5,1.3,34.9,0.5,.,.
CCCCOCCCNC(=O)C[C@H]1C[C@@]2(C(=O)OC)C(=C[C@H](C(C)(C)C)O[C@@H]2C)N(Cc2ccc(Cl)cc2Cl)C1=O,.,.,.,.,-1.8,.,.
Cn1nc(N)c2ncc(-c3ccc(Cl)cc3)nc21,4.6,1.6,-0.2,.,9.1*,8.9*,7.7*
O=C1CC2(CCCCC2)CC(=O)N1CCc1ccccc1,6.8,-1.4,-1.9,4.9,8.0*,2.2,2.5
COc1ccc2c(c1)CO[C@H]([C@H](O)CO)[C@H]2/C=C/c1ccccc1,.,.,.,.,-4.7,.,.
O=C(NCCc1ccccc1)OCc1cn(Cc2ccc(Cl)cc2)nn1,.,.,.,.,-0.7,.,.
CNC(=O)c1ncoc1-c1ccc(Cl)cc1,-5.1,-2.2,0.9,4.8,8.1*,-0.5,-0.1
CNC(=O)CSc1nc2ccccc2c(=O)n1C1CCCCC1,-3.7,-1.3,0.6,12.7,-3.1,.,.
COCc1cc(N2CCN(C(=O)OC(C)(C)C)C[C@H]2C)ccc1N1CCN(Cc2ccccc2)[C@@H](C)C1,.,.,.,.,-4.4,.,.
COC(=O)c1sc(NC(=O)COc2cccc3ccccc23)nc1C,-2.9,8.4*,5.3,-9.4,10.4*,3.8,1.8
O=c1c2c(nc3cc(-c4cccc(F)c4)[nH]n13)CCC2,-8.7,-1.3,-1.7,-6.9,12.5*,8.0*,11.7*
Cc1ccc(Nc2nnc(SC3CCOC3=O)s2)cc1 (stereo unspecified),5.9,-1.9,-0.5,-6.4,-1.5,.,.
O=C(N1CCOCC1)N1CC[C@H]2[C@H](CCCN2Cc2ccccc2)C1,.,.,.,.,-0.7,.,.
CCc1nc2ccc(C(=O)Nc3ccc(NC(C)=O)cc3)cn2c1N(CCC(C)C)CCN(C)C,1.8,0.2,-0.3,.,8.4*,1.2,0.2
CC(Oc1ccc(Cl)cc1Cl)C(=O)NC1CCSC1=O (stereo unspecified),12.5,-0.5,0.6,-3.9,8.3*,1.4,0.6
O=c1c2ccccc2n(CC(O)CN2CCCCC2)c2ccccc12 (stereo unspecified),3.0,-1.3,1.8,4.7,9.4*,4.1,-1.5
CCOC(=O)c1cnc(-c2ccccc2O)nc1Cl,1.6,-0.6,1.0,-7.0,8.1*,3.7,3.9
Cc1cc(C)nc(NC(=S)NC(=O)c2ccccc2F)n1,-1.7,-1.1,2.0,-9.7,1.2,.,.

# Bioassay records (PubChem)
